Screening data (PubChem BioAssay)
In the library only some 3.6% were active in any assay of this set; here they are far more common.
AHR act – human AHR activation | P35869 | AHR-responsive luciferase reporter cells, luminescence | activation, % at 5 µM | hit rate 2.5% among 320,000 | AID 2796; in the data active = activation above about 47%;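 also: 0% = vehicle wells and 100% = reference agonist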
HSF1 inh – HSF1 inhibition; NIH3T3-HGL HSE-luciferase, MG132-induced, luminescence 8 h; stronger effect = lower value; activity change, negative = inhibition, % at 7.5 µM (by protocol); hit rate 0.77% among 300,000; AID 2098;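 active = more than half of replicate wells show activity change below -50%, luminescence cut by over half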;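 also: luciferase reports HSF-1 transcriptional activity via heat shock element; 0% = median of DMSO wells and -100% = zero luminescence signal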
PERK inhibitor – inhibitors of human PERK kinase; Q9NZJ5; CHO PERK-DD fusion, SEAP luminescence translation reporter; inhibition, % at 5.6 µM; hit rate 0.17% among 220,000;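 active = inhibition above the mean inhibition of all tested compounds plus 3 SD, set separately per screening campaign, cut at about 2.9% in these data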;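 also: PERK kinase domain activated by AP20187 dimerizer at 100 nM; 0% = DMSO with dimerizer and 100% = rapamycin at 8.4 µM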
STAT3 activator – activators of IL-6 induced STAT3 signaling; U3A cells, IL-6 STAT3-luciferase reporter, luminescence; 100% = signal with IL-6 EC80 alone; activation (% of control), % at 5.6 µM; hit rate 0.91% among 190,000; AID 871;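 active = activation above the screen-wide mean of compound activation plus 3 SD, cut at about 130% in these data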;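 also: 0% = background luminescence of wells with medium and substrate only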
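Assay system – human STAT1-deficient U3A cells with stable STAT3-luciferase reporter · Also added – IL-6 (33 ng/mL) · Schedule – compound 1 h, then IL-6 6 h at 37 °C · Technique – reporter luminescence signal · Evaluation – % activation versus median of IL-6-stimulated wells · Benchmarks – IL-6-only wells as 100% reference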
Hsp70 activator – switches on Hsp70 transcription; hit rate 0.04% among 200,000; activation, % at 10 µM; HeLa Hsp70 promoter luciferase reporter, luminescence; scaled: vehicle 0, proteasome-inhibitor control 100%; AID 1203;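 active = activation above the mean across all tested compounds plus 3 SD, cutoff set per campaign, cut at about 5.5% in these data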;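 also: 100% = MG132 at 30 µM as the positive control and 0% = DMSO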
PolyA inh – inhibitors of polyadenylation in S. cerevisiae. AID 1875. S. cerevisiae SKY197-pL101 polyadenylation reporter, beta-gal luminescence; efflux-impaired pdr1/pdr3 knockout yeast; score 100 = 6 SD above DMSO. activity score, % at 12 µM. hit rate 0.02% among 300,000;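 active = lowest replicate activity score at least 50, where 100 means six control SD above control mean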;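 also: yeast exposed to compound for 9 h at 30 °C; higher score means more reporter readthrough which indicates perturbed polyadenylation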
AHR act confirm – confirmation of human aryl hydrocarbon receptor activators. shares compounds with AHR act. human cells, AHR-responsive luciferase reporter, luminescence. AID 2845. activation, % at 9 µM. hit rate 87% among 2,300; in the data active = activation above about 49%;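 also: HepG2 hepatoma cells carrying a DRE-driven firefly luciferase reporter; 0% = vehicle wells and 100% = reference agonist wells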
PXR act counter – PXR activation, counter-screen for AHR activators | shares compounds with AHR act | cell-based PXR reporter, luciferase luminescence | activation, % at 11.6 µM | hit rate 88% among 2,300 | AID 434939; in the data active = activation above about 11%;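 also: human hepatoma DPX-2 cells expressing full-length human PXR; 0% = DMSO and 100% = reference agonist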
Target sequence (O75469 whole entry, looked up): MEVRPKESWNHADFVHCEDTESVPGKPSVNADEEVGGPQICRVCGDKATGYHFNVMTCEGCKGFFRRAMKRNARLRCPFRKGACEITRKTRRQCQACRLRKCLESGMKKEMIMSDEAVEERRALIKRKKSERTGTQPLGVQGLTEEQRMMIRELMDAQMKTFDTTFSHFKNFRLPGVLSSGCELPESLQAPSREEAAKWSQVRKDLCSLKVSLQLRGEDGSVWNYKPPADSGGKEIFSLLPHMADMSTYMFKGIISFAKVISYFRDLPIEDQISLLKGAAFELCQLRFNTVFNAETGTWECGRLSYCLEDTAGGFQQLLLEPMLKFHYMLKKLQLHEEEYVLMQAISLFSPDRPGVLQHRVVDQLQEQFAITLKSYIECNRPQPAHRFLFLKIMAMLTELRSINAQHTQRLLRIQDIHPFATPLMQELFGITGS
* marks the source's active call; other numbers are inactive results; . = no result shown.

SMILES	AHR act	HSF1 inh	PERK inhibitor	STAT3 activator	Hsp70 activator	PolyA inh	AHR act confirm	PXR act counter
c1ccc(OCCCCn2cnc3ccccc32)cc1	-6	8	-1	66	0	-2	.	.
CC(=O)NCCc1ccc(S(=O)(=O)Nc2ccc3c(c2)OCCO3)cc1	-1	-21	.	.	.	25	.	.
CN(C)c1ccc(Nc2ncnc3ccc(Br)cc23)cc1	92*	-53*	.	.	.	-22	47	10
O=C(CCc1ccccc1)N=C1SC2CS(=O)(=O)CC2N1c1ccccc1 (stereo unspecified)	1	-2	.	.	.	-9	.	.
CCOc1ccc2nc(N/C(N)=N/C(=S)Nc3ccc(C)c(C)c3)nc(C)c2c1	8	2	1	95	0	-3	.	.
Cc1ccc(-n2nc3ccc(N)cc3n2)cc1	88*	0	1	102	0	-12	76*	10
Cn1c(=O)c2c(nc(NCC3CCCC(CN)C3)n2Cc2ccc(Cl)cc2Cl)n(C)c1=O (stereo unspecified)	-1	-8	.	.	.	4	.	.
COc1ccccc1Nc1nc(-c2sc(NC(=O)c3ccc([N+](=O)[O-])cc3)nc2C)cs1	19	-38	0	88	0	-2	.	.
c1ccc(CCc2nc3ccccc3[nH]2)cc1	-1	11	1	98	0	7	.	.
O=C(Nc1nc2ccccc2s1)c1ccccc1	27	27	0	74	0	-18	.	.
COc1ccc(CNC(=O)CN(C(=O)CCC(=O)Nc2ccccn2)c2ccc(C)cc2)cc1	-1	5	.	.	.	-13	.	.
COCC(=O)N1CCc2ccc(NC(=O)c3ccc(C(F)(F)F)cc3)cc2C1	103*	-1	.	.	.	-3	73*	.
CCOC(=O)c1[nH]c2cc3c(cc2c1NC(=O)CN1CCN(CCO)CC1)OCO3	22	-4	-1	.	.	8	.	.
COc1ccc(NC(=O)CSc2nnc3c4c(nc(-c5ccccc5)n23)CC(C)(C)OC4)cc1	109*	-4	0	108	0	-3	4	25*
O=C1Nc2ccccc2/C1=C/c1ccccc1F	94*	10	.	.	.	-16	93*	17*
COc1ccccc1N1CCN(C(=O)c2oc3ccc(F)cc3c2C)CC1	25	-2	-1	99	0	1	.	.
O=C(NNC(=S)NC(=O)c1ccc(Br)cc1)c1ccc([N+](=O)[O-])cc1	2	-1	.	.	.	13	.	.
COc1c(C(=O)Nc2nccs2)ccc2ccccc12	84*	13	.	.	.	-2	149*	27*
Nc1c(C(=O)c2ccccc2)oc2ccccc12	112*	5	0	106	1	-15	140*	24*
CCOC(=O)c1c(C)[nH]c(C(=O)N/N=C\c2ccccc2Cl)c1C	81*	2	0	80	0	13	73*	15*
Cc1ccc(-n2cc(CN3CCN(C(=O)c4ncn[nH]4)CC3)c(-c3ccc(F)cc3)n2)cc1	-2	11	-2	.	.	-5	.	.
c1cncc(CNc2cccc(-c3nc4ccccc4[nH]3)c2)c1	167*	11	-1	115	0	1	112*	137*
CCOC(CNC(=O)c1cccn2c(=O)c3cc(Cl)ccc3nc12)OCC	83*	1	0	106	0	-11	134*	14*
CCOC(=O)c1c(C)c(C(=O)N2CCN(c3ccc(F)cc3)CC2)c(C)n1C	0	7	-1	111	0	5	.	.
Cc1c(C(=O)NCc2ccccc2CN2CCCC2)oc2ccc(F)cc12	124*	.	.	.	.	.	112*	76*
SMILES	AHR act	HSF1 inh	PERK inhibitor	STAT3 activator	Hsp70 activator	PolyA inh	AHR act confirm	PXR act counter
O=C(Oc1ccccc1)N1CCN(C(=O)c2ccco2)CC1	.	4	.	.	.	-14	.	.
O=C(Nc1nccs1)c1cc2c(s1)-c1ccccc1OC2	150*	23	1	96	0	-4	115*	20*
Nc1c(C(=O)Nc2ccc(Cl)cc2)oc2ccccc12	107*	26	1	173*	0	6	132*	60*
CCN(CC(=O)Nc1c(F)cccc1F)C(=O)c1ccc(S(=O)(=O)N2CCC(C)CC2)cc1	-1	.	.	.	.	.	.	.
CN(CC(=O)Nc1cccc(F)c1)C(=O)c1ccccc1OCCOc1ccccc1	4	12	.	.	.	11	.	.
Cc1cccc(Nc2ncnc3ccc(Br)cc23)c1	101*	-9	-1	81	-1	-5	72*	30*
Cc1cccc(-c2oc3ccccc3c2C#CCCO)c1	97*	-3	.	.	.	15	68*	24*
COc1cccc(NC(=O)CCCn2nc(C)c3c(C)n(-c4ccccc4)nc3c2=O)c1	1	1	.	.	.	-15	.	.
COc1cc(/C=C/c2cccc[n+]2C)ccc1OCC(=O)Nc1ccccc1C	-1	-1	.	.	.	13	.	.
Nc1cc(-c2ccc(Br)cc2)[nH]n1	84*	-5	-1	111	0	10	132*	11*
c1ccc(-n2nc3c(ccc4cnnc43)[nH]2)cc1	131*	38	-1	112	0	-19	149*	26*
COc1ccc(/C=C2/SC(=O)N(CCC(=O)Nc3ccc(C)cc3)C2=O)cc1OC	-1	-5	0	101	0	5	.	.
COc1c2occc2c(OC)c2c(=O)cc(C(F)(F)F)oc12	84*	-10	0	100	0	-17	86*	22*
Nc1n[nH]c(C2CC2)c1N=Nc1ccc(Cl)cc1	81*	-6	1	.	.	-12	101*	9
CCCc1ccc(-c2c(C)sc(N)c2C#N)cc1	97*	-3	1	91	0	-23	104*	13*
C/C(=N/OC(=O)C1CC12CCC2)c1ccc(Br)cc1 (stereo unspecified)	-1	7	0	98	0	-4	.	.
Cc1nnsc1C(=O)Nc1ccccc1	1	-6	0	101	0	-1	.	.
O=C(Nc1ccon1)c1cnc2sccn2c1=O	139*	-4	1	100	0	-3	107*	.
CCCCC(=O)Nc1nc(C)c(-c2csc(Nc3cc(OC)ccc3OC)n2)s1	85*	-18	-1	96	0	4	82*	58*
Cc1nc(CNS(=O)(=O)c2ccc(Br)cc2)cs1	0	-6	.	.	.	6	.	.
COc1c2ccoc2c(OC[C@@H](O)C(C)(C)OC)c2oc(=O)ccc12	102*	-1	0	96	0	-6	69*	80*
O=C(Nc1ccc(F)cc1F)c1cncc(Br)c1	38	-8	1	82	0	6	.	.
